Source: ChEMBL document CHEMBL3124917, “Design, synthesis, and biological evaluation of deuterated C-aryl glycoside as a potent and long-acting renal sodium-dependent glucose cotransporter 2 inhibitor for the treatment of type 2 diabetes” (J Med Chem, 2014)

What was measured:
Rattus norvegicus [1] = test: Antidiabetic activity in Sprague-Dawley rat assessed as urinary glucose excretion at 1 mg/kg, po administered 1 hr prior to glucose challenge measured after 1 to 4 hrs relative to dapagliflozin; assay type: functional, Urine
Procedure, shortened: (§1)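 Overnight-fasted Sprague-Dawley rats, n = 3 per group, dosed 1 mg/kg by oral gavage in 30% PEG400; controls received vehicle. Oral glucose (2 g/kg, 10 mL/kg) given 1 h post-dose. Urine collected in metabolic cages at 0–4 and 4–24 h, glucose measured on a biochemistry analyzer. Expressed as % of reference positive control; mean ± SD.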

Rattus norvegicus [2] = test: Antidiabetic activity in Sprague-Dawley rat assessed as urinary glucose excretion at 1 mg/kg, po administered 1 hr prior to glucose challenge measured after 4 to 24 hrs relative to dapagliflozin; assay type: functional, Urine; procedure, shortened: as §1
Canis familiaris [3] = test: Antidiabetic activity in Beagle dog assessed as urinary glucose excretion at 0.03 mg/kg, po administered 1 hr prior to glucose challenge measured after 8 to 24 hrs relative to dapagliflozin; assay type: functional, Canis lupus familiaris, Urine
Procedure, shortened: (§2)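 Overnight-fasted beagle dogs, n = 3 per group, given 0.03 mg/kg orally by gavage in 10% PEG400; vehicle controls received 10% PEG400. Oral glucose (2 g/kg, 5 mL/kg) given 1 h post-dose. Expressed as % of reference positive control; mean ± SD.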

Rattus norvegicus [4] = test: Antidiabetic activity in Sprague-Dawley rat assessed as urinary glucose excretion at 1 mg/kg, po administered 1 hr prior to glucose challenge measured after 1 to 24 hrs relative to dapagliflozin; assay type: functional, Urine; procedure, shortened: as §1
Canis familiaris [5] = test: Antidiabetic activity in Beagle dog assessed as urinary glucose excretion at 0.03 mg/kg, po administered 1 hr prior to glucose challenge measured after 1 to 8 hrs relative to dapagliflozin; assay type: functional, Canis lupus familiaris, Urine
Procedure, shortened: as §2, with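 “post-dose. Urine collected in metabolic cages at 0–8 and 8–24 h, glucose read on a biochemistry analyzer.” for “post-dose.”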

[6] = AUC (0 to infinity) in Sprague-Dawley rat at 3 mg/kg, po by LC-MS/MS analysis; assay type: ADME, organism-based; parameters: time infinity, dose 3 mg/kg, route oral; conditions: plasma
Procedure, shortened: (§3)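 Male Sprague-Dawley rats, n = 4 per group, overnight-fasted. Oral gavage of 3 or 1 mg/kg in 30% PEG400; i.v. arm at 1 mg/kg. Orbital plexus blood taken under ether at 0.083–24 h; plasma deproteinized and assayed by LC-MS/MS. Noncompartmental parameters derived; mean ± SD reported.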

Canis familiaris [7] = test: Antidiabetic activity in Beagle dog assessed as urinary glucose excretion at 0.03 mg/kg, po administered 1 hr prior to glucose challenge measured after 1 to 24 hrs relative to dapagliflozin; assay type: functional, Canis lupus familiaris, Urine
Procedure, shortened: as §2, with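 “post-dose. Urine collected in metabolic cages at 0–8 and 8–24 h, glucose read on a biochemistry analyzer.” for “post-dose.”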

Rattus norvegicus [8] = test: Antidiabetic activity in Sprague-Dawley rat assessed as reduction in blood glucose AUC at 10 mg/kg, po administered 1 hr prior to glucose challenge measured after 60 to 120 mins by oral glucose tolerance test relative to control; assay type: functional; parameters: scale not given: the % may be the effect or the level left
Procedure, shortened: (§4)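 Overnight-fasted male Sprague-Dawley rats, n = 5 per group, dosed orally at 0.1, 0.3, 1, 3 or 10 mg/kg in 30% PEG400 1 h before oral glucose challenge (20%, 2 g/kg). Blood glucose measured by glucometer from −60 to 120 min.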

[9] = Half life in Sprague-Dawley rat at 1 mg/kg, iv by LC-MS/MS analysis; assay type: ADME, organism-based; parameters: dose 1 mg/kg, route intravenous; conditions: in vivo; procedure, shortened: as §3
[10] = Clearance in Sprague-Dawley rat at 1 mg/kg, iv by LC-MS/MS analysis; assay type: ADME, organism-based; parameters: dose 1 mg/kg, route intravenous; conditions: in vivo; procedure, shortened: as §3
[11] = Half life in Sprague-Dawley rat at 1 mg/kg, po by LC-MS/MS analysis; assay type: ADME, organism-based; parameters: dose 1 mg/kg, route oral; conditions: in vivo; procedure, shortened: as §3
[12] = molecular target: T1, Sodium/glucose cotransporter 1 (Homo sapiens, UniProt P13866); test: Inhibition of full length human SGLT1 assessed as methyl-alpha-D-[U-14C]glucopyranoside uptake after 2 hrs by cell-based topcount scintillation counting analysis
T1 sequence (P13866 whole entry): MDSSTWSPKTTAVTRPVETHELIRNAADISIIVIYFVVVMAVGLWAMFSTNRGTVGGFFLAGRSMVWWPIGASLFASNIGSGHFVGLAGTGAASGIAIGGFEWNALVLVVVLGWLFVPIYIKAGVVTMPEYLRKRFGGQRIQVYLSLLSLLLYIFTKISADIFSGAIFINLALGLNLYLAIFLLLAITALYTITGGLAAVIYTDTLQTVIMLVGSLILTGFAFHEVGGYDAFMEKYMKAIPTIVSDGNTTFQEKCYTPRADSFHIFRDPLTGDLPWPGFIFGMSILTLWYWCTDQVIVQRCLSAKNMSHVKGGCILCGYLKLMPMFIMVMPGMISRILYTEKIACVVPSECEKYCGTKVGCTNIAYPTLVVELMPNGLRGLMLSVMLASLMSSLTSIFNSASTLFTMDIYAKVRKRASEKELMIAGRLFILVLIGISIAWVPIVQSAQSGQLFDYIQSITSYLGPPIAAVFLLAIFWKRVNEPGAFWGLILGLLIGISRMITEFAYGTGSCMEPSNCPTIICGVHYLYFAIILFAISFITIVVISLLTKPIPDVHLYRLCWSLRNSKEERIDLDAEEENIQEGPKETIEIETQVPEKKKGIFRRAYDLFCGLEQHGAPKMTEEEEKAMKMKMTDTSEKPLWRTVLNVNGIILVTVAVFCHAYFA

[13] = AUC (0 to infinity) in Sprague-Dawley rat at 1 mg/kg, iv by LC-MS/MS analysis; assay type: ADME, organism-based; parameters: time infinity, dose 1 mg/kg, route intravenous; conditions: plasma; procedure, shortened: as §3
Rattus norvegicus [14] = test: Antidiabetic activity in Sprague-Dawley rat assessed as reduction in blood glucose AUC at 1 mg/kg, po administered 1 hr prior to glucose challenge measured after 60 to 120 mins by oral glucose tolerance test relative to control; assay type: functional; parameters: scale not given: the % may be the effect or the level left; procedure, shortened: as §4
Rattus norvegicus [15] = test: Antidiabetic activity in Sprague-Dawley rat assessed as reduction in blood glucose AUC at 0.1 mg/kg, po administered 1 hr prior to glucose challenge measured after 60 to 120 mins by oral glucose tolerance test relative to control; assay type: functional; parameters: scale not given: the % may be the effect or the level left; procedure, shortened: as §4
[16] = AUC (0 to infinity) in Sprague-Dawley rat at 1 mg/kg, po by LC-MS/MS analysis; assay type: ADME, organism-based; parameters: time infinity, dose 1 mg/kg, route oral; conditions: plasma; procedure, shortened: as §3
[17] = molecular target: T2, Sodium/glucose cotransporter 2 (Homo sapiens, UniProt P31639); test: Inhibition of full length human SGLT2 assessed as methyl-alpha-D-[U-14C]glucopyranoside uptake after 1.5 hrs by cell-based topcount scintillation counting analysis
T2 sequence (P31639 whole entry): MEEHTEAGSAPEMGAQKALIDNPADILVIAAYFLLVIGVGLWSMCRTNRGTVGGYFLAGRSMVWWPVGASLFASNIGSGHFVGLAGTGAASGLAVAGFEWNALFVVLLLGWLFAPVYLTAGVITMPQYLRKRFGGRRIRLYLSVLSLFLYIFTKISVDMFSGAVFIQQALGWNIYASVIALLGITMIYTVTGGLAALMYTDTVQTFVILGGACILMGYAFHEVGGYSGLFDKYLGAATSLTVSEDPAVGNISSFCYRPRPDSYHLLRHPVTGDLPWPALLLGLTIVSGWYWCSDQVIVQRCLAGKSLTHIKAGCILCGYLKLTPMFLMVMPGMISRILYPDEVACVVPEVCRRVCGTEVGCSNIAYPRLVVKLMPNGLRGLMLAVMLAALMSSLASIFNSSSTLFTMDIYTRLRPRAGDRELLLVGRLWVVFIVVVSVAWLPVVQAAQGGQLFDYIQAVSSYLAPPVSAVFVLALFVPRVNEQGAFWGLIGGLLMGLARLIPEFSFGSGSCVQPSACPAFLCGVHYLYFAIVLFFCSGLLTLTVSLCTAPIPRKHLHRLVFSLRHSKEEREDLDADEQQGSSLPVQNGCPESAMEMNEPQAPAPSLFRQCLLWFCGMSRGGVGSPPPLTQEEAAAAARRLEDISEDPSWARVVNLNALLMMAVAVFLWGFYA

Rattus norvegicus [18] = test: Antidiabetic activity in Sprague-Dawley rat assessed as reduction in blood glucose AUC at 0.3 mg/kg, po administered 1 hr prior to glucose challenge measured after 60 to 120 mins by oral glucose tolerance test relative to control; assay type: functional; parameters: scale not given: the % may be the effect or the level left; procedure, shortened: as §4
[19] = Oral bioavailability in Sprague-Dawley rat at 1 mg/kg by LC-MS/MS analysis; assay type: ADME, organism-based; conditions: in vivo; procedure, shortened: as §3
[20] = Cmax in Sprague-Dawley rat at 1 mg/kg, po by LC-MS/MS analysis; assay type: ADME, organism-based; parameters: dose 1 mg/kg, route oral; conditions: in vivo; procedure, shortened: as §3
[21] = Tmax in Sprague-Dawley rat at 1 mg/kg, po by LC-MS/MS analysis; assay type: ADME, organism-based; parameters: dose 1 mg/kg, route oral; conditions: in vivo; procedure, shortened: as §3
[22] = Drug metabolism in Sprague-Dawley rat assessed as compound remaining at 50 mg/kg, po after 5 days by HPLC analysis; assay type: ADME, organism-based; parameters: dose 50 mg/kg, route oral; conditions: in vivo, read-out: Drug metabolism
Rattus norvegicus [23] = test: Antidiabetic activity in Sprague-Dawley rat assessed as reduction in blood glucose AUC at 3 mg/kg, po administered 1 hr prior to glucose challenge measured after 60 to 120 mins by oral glucose tolerance test relative to control; assay type: functional; parameters: scale not given: the % may be the effect or the level left; procedure, shortened: as §4

Row | AUC(0-inf) [6] | half-life [9] | clearance [10] | half-life [11] | AUC(0-inf) [13] | AUC(0-inf) [16] | bioavailability [19] | Cmax [20] | Tmax [21] | remaining at 120 h [22] | Structure (SMILES) | Activity (Rattus norvegicus [1]) | Activity (Rattus norvegicus [2]) | Activity (Canis familiaris [3]) | Activity (Rattus norvegicus [4]) | Activity (Canis familiaris [5]) | Activity (Canis familiaris [7]) | other results
1 | 20900 ng·h/mL |  |  |  |  |  |  |  |  |  | [2H]C([2H])(C)Oc1ccc(Cc2cc([C@@H]3O[C@H](CO)[C@@H](O)[C@H](O)[C@H]3O)ccc2Cl)cc1 | 119 mg | 2310 mg |  | 2430 mg |  |  | 
2 | 22600 ng·h/mL |  |  |  |  |  |  |  |  |  | [2H]C([2H])([2H])C([2H])([2H])Oc1ccc(Cc2cc([C@@H]3O[C@H](CO)[C@@H](O)[C@H](O)[C@H]3O)ccc2Cl)cc1 | 145 mg | 2150 mg |  | 2300 mg | 3470 mg | 12000 mg | 

Second part, the compound before the results:

Row | Structure (SMILES) | AUC(0-inf) [6] | half-life [9] | clearance [10] | half-life [11] | AUC(0-inf) [13] | AUC(0-inf) [16] | bioavailability [19] | Cmax [20] | Tmax [21] | remaining at 120 h [22] | Activity (Rattus norvegicus [1]) | Activity (Rattus norvegicus [2]) | Activity (Canis familiaris [3]) | Activity (Rattus norvegicus [4]) | Activity (Canis familiaris [5]) | Activity (Canis familiaris [7]) | other results
3 | [2H]C([2H])(c1ccc(OCC)cc1)c1cc([C@@H]2O[C@H](CO)[C@@H](O)[C@H](O)[C@H]2O)ccc1Cl | 16100 ng·h/mL |  |  |  |  |  |  |  |  |  | 168 mg | 2060 mg | 6830 mg | 2220 mg | 3400 mg | 10200 mg | 
4 | [2H]C([2H])([2H])Oc1ccc(Cc2cc([C@@H]3O[C@H](CO)[C@@H](O)[C@H](O)[C@H]3O)ccc2Cl)cc1 | 7000 ng·h/mL | 2.69 h | 12.7 mL/min/kg | 3.5 h | 1330 ng·h/mL | 1020 ng·h/mL | 76.3% | 257 ng/mL | 1.56 h | 87% | 251 mg | 1980 mg | 11200 mg | 2230 mg | 3480 mg | 14700 mg | Activity (Rattus norvegicus [8]): 5%; IC50 [12]: 900 nM; Activity (Rattus norvegicus [14]): 26.7%; Activity (Rattus norvegicus [15]): 18.6%; IC50 [17]: 2.5 nM; Activity (Rattus norvegicus [18]): 20.7%; Activity (Rattus norvegicus [23]): 21.6%
5 | COc1ccc(Cc2cc([C@@H]3O[C@H](CO)[C@@H](O)[C@H](O)[C@H]3O)ccc2Cl)cc1 | 5350 ng·h/mL | 2.09 h | 14 mL/min/kg | 3.23 h | 1220 ng·h/mL | 943 ng·h/mL | 77% | 165 ng/mL | 1.75 h | 73% | 233 mg | 1660 mg | 10900 mg | 1890 mg | 3620 mg | 14500 mg | 
